# Reference: ChEMBL document CHEMBL1150803, “Absence of a universal mechanism of mitochondrial toxicity by nucleoside analogs” (Antimicrob Agents Chemother, 2007)
# Experiments:
# [1] = Toxicity against human HepG2/C3A cells assessed as reduction in mitochondrial DNA copy numbers at 50 uM after 4 to 14 days relative to control; format: cell-based; parameters: scale not given: the % may be the effect or the level left
# Method in brief: (§1)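 HepG2/C3A cells were grown in MEM with pyruvate and 10% FBS. Drug in PBS was replenished every 2 days for 4, 10 or 14 days. DNA was extracted and quantified by real-time SYBR Green PCR with 0.5 μM of each primer and 2 mM MgCl2. Output is the cytochrome b/pyruvate kinase gene copy ratio (mtDNA/nDNA), compared with time-matched control. Mean of three experiments.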
# [2] = tested on: H9c2; assay: Toxicity against rat H9c2 cells assessed as reduction in mitochondrial DNA copy numbers at 10 uM after 12 days relative to control; parameters: scale not given: the % may be the effect or the level left; conditions: h9c2, 288 h
# [3] = Toxicity against human HepG2/C3A cells assessed as metabolic alterations at 10 to 50 uM after 4 to 14 days by SRB assay; format: cell-based
# [4] = tested on: H9c2; assay: Toxicity against rat H9c2 cells assessed as inhibition of cell proliferation at 10 to 50 uM after 4 to 14 days by SRB assay; conditions: h9c2, 50 µM
# [5] = Toxicity in human HepG2/C3A cells assessed as induction of cell death at 10 to 50 uM after 4 to 14 days; format: cell-based
# Method in brief: (§2)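 LIVE/DEAD flow cytometry: harvested cells in PBS with 100 nM calcein AM and 8 μM ethidium homodimer 1, 30 min at 37°C in the dark, 488 nm excitation. After debris gating, dead cells are those high in ethidium homodimer and low in calcein, counted per 10,000 events. HepG2 were exposed 4, 10 or 14 days; H9c2 12 days. Compared with time-matched control.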
# [6] = tested on: H9c2; assay: Toxicity in rat […] cells assessed as induction of cell death at 10 to 50 uM after 4 to 14 days
# [7] = Toxicity against human HepG2/C3A cells assessed as reduction in mitochondrial DNA copy numbers at 10 uM after 4 to 14 days relative to control; format: cell-based; parameters: scale not given: the % may be the effect or the level left; method in brief: as §1
# [8] = Toxicity against human HepG2/C3A cells assessed as inhibition of cell proliferation at 10 to 50 uM after 6 days by SRB assay
# [9] = tested on: H9c2; assay: Toxicity against rat H9c2 cells assessed as metabolic alterations at 10 to 50 uM after 4 to 14 days by SRB assay; conditions: h9c2, 50 µM
# [10] = Toxicity against human HepG2/C3A cells assessed as reduction in mitochondrial DNA copy numbers at 0.5 ug/ml after 4 days relative to control; format: cell-based; parameters: scale not given: the % may be the effect or the level left; conditions: 96 h
# Method in brief: (§3)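 DNA was extracted after 0.5 µg/ml EtBr exposure: H9c2 at 12 days (pre-kept 7 days in 1% FBS plus 10 nM retinoic acid), HepG2/C3A at 4, 10 and 14 days. SYBR real-time PCR used 0.5 µM primers and 2 mM MgCl2. Copy numbers came from purified-product standards, reported as cytochrome b/pyruvate kinase ratio versus control.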
# [11] = Toxicity in human HepG2/C3A cells assessed as cell viability at 0.5 ug/ml after 10 days; format: cell-based
# Method in brief: (§4)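 HepG2/C3A cells were cultured with 0.5 µg/ml EtBr for 10 or 14 days. Harvested cells were stained with 100 nM calcein AM and 8 µM ethidium homodimer 1 for 30 min at 37°C in the dark, then analysed by flow cytometry at 488-nm excitation. Dead cells (high ethidium homodimer, low calcein) were counted per 10,000 events after debris gating.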
# [12] = Toxicity against human HepG2/C3A cells assessed as reduction in mitochondrial DNA copy numbers at 0.5 ug/ml after 14 days relative to control; format: cell-based; parameters: scale not given: the % may be the effect or the level left; conditions: 336 h; method in brief: as §3
# [13] = Toxicity against human HepG2/C3A cells assessed as elevation of lactate levels at 0.5 ug/ml after 6 days by NAD+ reduction assay; format: cell-based; conditions: 144 h
# Method in brief: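 Cells were exposed to 0.5 µg/ml EtBr for 6 days in 12-well plates seeded at about 2,500 cells/well, with drug in PBS replenished at medium changes. Medium was deproteinised with TCA. Lactate was measured as NADH at 340 nm after 30 min at room temperature in glycine-hydrazine buffer pH 9.2 with NAD+ and lactate dehydrogenase. Results are nmol/well normalised to SRB absorbance, from three experiments.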
# [14] = Toxicity against human HepG2/C3A cells assessed as increase in mitochondrial superoxide production at 0.5 ug/ml after 4 to 14 days by flow cytometry; format: cell-based
# Method in brief: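 HepG2/C3A cells were cultured in MEM with 10% FBS with 0.5 µg/ml EtBr for 4, 10 and 14 days, with medium changed every 2 days. Attached cells were loaded with 5 µM MitoSOX Red in HBSS with Ca/Mg for 10 min at 37°C in the dark, then trypsinised. Flow cytometry used 488-nm excitation and 530/30 emission; the value is the geometric mean fluorescence of 10,000 cells.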
# [15] = Toxicity against human […] cells assessed as reduction in mitochondrial DNA copy numbers at 0.5 ug/ml after 6 days relative to control; format: cell-based; parameters: scale not given: the % may be the effect or the level left; conditions: hepg2/c3a, 144 h
# [16] = Toxicity against human HepG2/C3A cells assessed as inhibition of cell proliferation at 0.5 ug/ml after 6 days by SRB assay; format: cell-based; conditions: 144 h
# Method in brief: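 Cells were seeded at about 2,500/well in 12-well plates and cultured with 0.5 µg/ml EtBr for 6 days. They were fixed overnight in methanol with 1% acetic acid at −10°C and stained 1 h with 0.5% SRB. Bound dye was eluted with 10 mM Tris pH 10 and absorbance read at 540 nm. Three experiments were run.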
# [17] = Toxicity in human HepG2/C3A cells assessed as cell viability at 0.5 ug/ml after 14 days; format: cell-based; method in brief: as §4
# [18] = Toxicity against human HepG2/C3A cells assessed as reduction in mitochondrial DNA copy numbers at 0.5 ug/ml after 10 days relative to control; format: cell-based; parameters: scale not given: the % may be the effect or the level left; conditions: 240 h; method in brief: as §3
# [19] = tested on: H9c2; assay: Toxicity in rat H9c2 cells assessed as effect on cell viability at 5 uM after 6 days; conditions: h9c2, 144 h
# [20] = Toxicity against human HepG2/C3A cells assessed as reduction in mitochondrial DNA copy numbers at 5 uM after 4 days relative to control; format: cell-based; parameters: scale not given: the % may be the effect or the level left; conditions: 96 h; method in brief: as §1
# [21] = Toxicity against human HepG2/C3A cells assessed as inhibition of cell proliferation at 50 uM after 6 days by SRB assay; format: cell-based; conditions: 144 h
# Method in brief: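 Cells were seeded at about 2,500 per well and exposed to drug for 6 days. They were fixed overnight at −10°C in methanol with 1% acetic acid, stained with 0.5% SRB in 1% acetic acid for 1 h at room temperature, and the dye eluted with 10 mM Tris pH 10. Result is dilution-adjusted absorbance at 540 nm, mean of three experiments.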
# [22] = Toxicity against human HepG2/C3A cells assessed as reduction in mitochondrial DNA copy numbers at 5 uM after 14 days relative to control; format: cell-based; parameters: scale not given: the % may be the effect or the level left; conditions: 336 h; method in brief: as §1
# [23] = Toxicity against human HepG2/C3A cells assessed as induction of cell death at 5 uM after 14 days; format: cell-based; conditions: 336 h; method in brief: as §2
# [24] = Toxicity against human HepG2/C3A cells assessed as reduction in mitochondrial DNA copy numbers at 1 uM after 4 days relative to control; format: cell-based; parameters: scale not given: the % may be the effect or the level left; conditions: 96 h; method in brief: as §1
# [25] = tested on: H9c2; assay: Toxicity in rat H9c2 cells assessed as effect on cell viability at 1 to 5 uM after 12 days; conditions: h9c2, 288 h
# [26] = tested on: H9c2; assay: Toxicity against rat H9c2 cells assessed as reduction in mitochondrial DNA copy numbers at 1 to 5 uM after 12 days relative to control; conditions: h9c2, 288 h
# [27] = Toxicity against human HepG2/C3A cells assessed as reduction in mitochondrial DNA copy numbers at 1 uM after 14 days relative to control; format: cell-based; parameters: scale not given: the % may be the effect or the level left; conditions: 336 h; method in brief: as §1
# [28] = Toxicity against human HepG2/C3A cells assessed as effect on mitochondrial DNA copy numbers at 50 uM after 4 days; format: cell-based; conditions: 96 h; method in brief: as §1
# [29] = tested on: H9c2; assay: Toxicity against rat H9c2 cells assessed as elevation of lactate levels at 10 uM after 6 days by NAD+ reduction assay; conditions: h9c2, 144 h
# [30] = Toxicity against human HepG2/C3A cells assessed as increase in mitochondrial superoxide production at 50 uM by flow cytometry; format: cell-based
# Method in brief: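 Flask-grown cells were loaded with 5 μM MitoSOX Red in HBSS with Ca/Mg for 10 min at 37°C in the dark, trypsinized, and analyzed by flow cytometry (488 nm excitation, 530/30 emission). Result is the geometric mean fluorescence of 10,000 cells. HepG2 were sampled on days 4, 10 and 14; H9c2 on day 12. Compared with time-matched control.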
# [31] = tested on: H9c2; assay: Toxicity in rat H9c2 cells assessed as induction of cell death at 50 uM after 12 days; conditions: h9c2, 288 h
# [32] = Toxicity against human HepG2/C3A cells assessed as elevation of lactate levels at 50 uM after 6 days by NAD+ reduction assay; format: cell-based; conditions: 144 h
# Method in brief: (§5)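 Cells were seeded at about 2,500 per well and exposed 6 days; H9c2 were retinoic-acid-conditioned in 1% FBS. Medium was deproteinized with ice-cold 10% TCA. Lactate was read by LDH-catalyzed NAD+ reduction in 0.2 M glycine-hydrazine pH 9.2 with 0.6 mg/ml NAD+ and 17 U/ml LDH, 30 min at room temperature, absorbance 340 nm. Result is nmol/well normalized to SRB absorbance.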
# [33] = Toxicity against human HepG2/C3A cells assessed as effect on mitochondrial DNA copy numbers at 50 uM after 10 days; format: cell-based; conditions: 240 h; method in brief: as §1
# [34] = tested on: H9c2; assay: Toxicity against rat H9c2 cells assessed as elevation of lactate levels at 50 uM after 6 days by NAD+ reduction assay; conditions: h9c2, 144 h
# [35] = Toxicity against human HepG2/C3A cells assessed as elevation of lactate levels at 10 uM after 6 days by NAD+ reduction assay; format: cell-based; conditions: 144 h; method in brief: as §5
# [36] = Toxicity in human HepG2/C3A cells assessed as induction of cell death at 10 uM after 4 days; format: cell-based; conditions: 96 h; method in brief: as §2
# [37] = tested on: H9c2; assay: Toxicity against rat H9c2 cells assessed as effect on mitochondrial DNA copy numbers after 12 days; conditions: h9c2, 288 h
# [38] = Toxicity in human HepG2/C3A cells assessed as induction of cell death at 50 uM after 10 days; format: cell-based; conditions: 240 h; method in brief: as §2
# [39] = Toxicity in human HepG2/C3A cells assessed as induction of cell death at 50 uM after 4 days; format: cell-based; conditions: 96 h; method in brief: as §2
# [40] = Toxicity in human HepG2/C3A cells assessed as induction of cell death at 50 uM after 14 days; format: cell-based; conditions: 336 h; method in brief: as §2
# [41] = tested on: H9c2; assay: Toxicity against rat H9c2 cells assessed as increase in mitochondrial superoxide production at 50 uM by flow cytometry; conditions: h9c2, 50 µM
smiles,measurement,setting,value
O=c1[nH]cnc2c1ncn2[C@H]1CC[C@@H](CO)O1 [DIDANOSINE],Activity,[1],50%
same,Activity,[2],60%
same,Activity,[3],Non-toxic
same,Activity,[4],Non-toxic
same,Activity,[5],Non-toxic
same,Activity,[6],Non-toxic
same,Activity,[7],80%
same,Activity,[8],Non-toxic
same,Activity,[9],Non-toxic
CC[n+]1c(-c2ccccc2)c2cc(N)ccc2c2ccc(N)cc21.[Br-] [HOMIDIUM BROMIDE],Activity,[10],16%
same,"viability at 240 h, 0.5 ug/ml",[11],> 80%
same,Activity,[12],4%
same,Activity,[13],Toxic
same,Activity,[14],Toxic
same,Activity,[15],16%
same,Activity,[16],Toxic
same,"viability at 336 h, 0.5 ug/ml",[17],> 80%
same,Activity,[18],10%
Nc1ccn([C@H]2CC[C@@H](CO)O2)c(=O)n1 [ZALCITABINE],Activity,[19],Non-toxic
same,Activity,[20],11%
same,Activity,[21],Non-toxic
same,Activity,[22],1%
same,Activity,[23],Toxic
same,Activity,[24],15%
same,Activity,[25],Non-toxic
same,Activity,[26],Non-toxic
same,Activity,[27],1%
Cc1cn([C@H]2C[C@H](N=[N+]=[N-])[C@@H](CO)O2)c(=O)[nH]c1=O [ZIDOVUDINE],Activity,[28],Toxic
same,Activity,[29],Toxic
same,Activity,[30],Toxic
same,Activity,[31],Non-toxic
same,Activity,[21],Toxic
same,Activity,[32],Toxic
same,Activity,[33],Toxic
same,Activity,[34],Toxic
same,Activity,[35],Toxic
same,Activity,[36],Toxic
same,Activity,[37],Non-toxic
same,Activity,[38],Toxic
same,Activity,[39],Toxic
same,Activity,[40],Toxic
same,Activity,[41],Non-toxic
